Screens deposited in PubChem by several laboratories.
Measles CPE: protection of cells from measles virus; Measles virus-infected cells, CPE protection, absorbance; hit rate 1.5% among 140,000; protection (pct of control), % at 4 µM; AID 841; in the data active = protection mostly above about 24%, no sharp cut-off; inactive = mostly below about 26%
RAM network inh: blocks the yeast RAM network | S. cerevisiae dse1pr::URA3 reporter, 5-FOA growth OD615, 2 d; analog-sensitive cbk1-as2 kinase mutant strain | hit rate 1.8% among 190,000 | inhibition, % at 50 µM;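 active = inhibition above a set limit, 3 SD over mean compound inhibition, cut at about 8.4% in these data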;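 note: 0% = DMSO-only wells with no growth and 100% = 10 µM 1-NA-PP1 full growth; inhibition rescues growth on 5-FOA so higher OD means more RAM inhibition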
BB579 growth dn: chemicals that inhibit yeast BB579 growth in restrictive medium (lifespan-shortening candidates); hit rate 0.51% among 140,000; AID 804; inhibition, % at 10 µM; S. cerevisiae BB579 growth, OD615, 48 h;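 active = inhibition above a set limit, 3 SD over the mean compound inhibition, cut at about 44% in these data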
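Material: Saccharomyces cerevisiae DeaD strain BB579, replicative lifespan model yeast; buffer or medium: CSMM-D restrictive synthetic medium containing dextrose (glucose); compound: 10 µM single dose, DMSO 0.25%; timing: 48 h compound exposure at 30 °C after 4 h preincubation; signal: turbidity as optical density at 615 nm; benchmarks: positive control amphotericin B 10 µg/mL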
Yeast lifespan up: yeast lifespan extension. S. cerevisiae growth with nicotinamide, OD615; deaD strain in restrictive glucose medium. inhibition of the nicotinamide effect, % at 10 µM. hit rate 0.68% among 130,000. AID 775;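 active = inhibition above a set limit, placed 3 SD over the median of all compounds, cut at about 26% in these data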;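 note: 0% = nicotinamide-treated wells and 100% = cells grown without nicotinamide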
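assay system = DeaD-strain S. cerevisiae | measured by = absorbance at 615 nm | probe or stimulus = nicotinamide 1.5 mM | buffer or medium = CSMM-D glucose medium, restrictive | times = 48 h at 30 °C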
Mdm2 ligase inh: blocks human Mdm2 ubiquitin ligase activity | cell-based MDM2 ubiquitination luciferase reporter, 2 h; 0 = plate control, 100 = twice control, blank-subtracted | signal enhancement, % at 5 µM | hit rate 0.11% among 210,000 | AID 1230;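 active = signal enhancement of 30% or more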;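 note: luminescence tracks abundance of the self-degrading MDM2-luciferase fusion protein; higher signal means inhibition of MDM2 E3 ligase activity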
Target sequence (Q00987 whole entry, looked up, the tested form may be a part): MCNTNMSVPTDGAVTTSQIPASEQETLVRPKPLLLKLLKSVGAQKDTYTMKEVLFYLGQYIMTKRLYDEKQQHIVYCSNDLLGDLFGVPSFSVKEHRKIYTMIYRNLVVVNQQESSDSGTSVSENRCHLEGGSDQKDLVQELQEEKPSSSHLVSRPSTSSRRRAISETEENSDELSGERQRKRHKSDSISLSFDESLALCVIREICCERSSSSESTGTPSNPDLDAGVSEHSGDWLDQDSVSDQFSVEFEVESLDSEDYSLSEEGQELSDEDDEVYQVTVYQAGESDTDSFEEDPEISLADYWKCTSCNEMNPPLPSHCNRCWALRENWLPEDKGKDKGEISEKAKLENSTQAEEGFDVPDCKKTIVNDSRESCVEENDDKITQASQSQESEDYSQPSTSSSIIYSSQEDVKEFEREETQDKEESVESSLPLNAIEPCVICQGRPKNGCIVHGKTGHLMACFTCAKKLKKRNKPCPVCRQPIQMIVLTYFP
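system = mammalian cells stably expressing self-ubiquitinating, self-degrading MDM2 E3–luciferase fusion | quantity = 2000 cells per well seeded | incubation = 4 h cell settling then 2 h compound exposure, 37 °C | signal = SteadyLite luminescence, 15 min reagent step | benchmarks = plate control and blank wells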
INS promoter inh: TRM-6 insulin promoter activity inhibition | TRM-6 cells (human fetal islet line), insulin promoter-eGFP reporter, imaging; reporter expression induced with tamoxifen | inhibition, % at 2 µM | hit rate 0.9% among 130,000;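 active = inhibition above the mean plus 3 SD, with well images judged a real hit on visual review, cut at about 60% in these data, passing the limit was not always enough; inconclusive = inhibition over the cutoff but images rejected on review; inactive = inhibition not above the cutoff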
An asterisk follows results filed as active; ? = inconclusive; . = no result given. Hits are enriched below; roughly 4% of the tested compounds scored in any of these assays.

SMILES	Measles CPE	RAM network inh	BB579 growth dn	Yeast lifespan up	Mdm2 ligase inh	INS promoter inh
CCOC(=O)c1c(NCC2CCCO2)c2ccccc2[nH]c1=O (stereo not drawn)	4	1	-16	-2	-11	31
Cc1cc(NC(=O)CCCN2C(=O)c3cccc4cccc(c34)C2=O)no1	.	1	.	.	4	.
CNC(=O)NC1CCCc2ccccc21 (stereo not drawn)	23*	3	-24	-16	-16	.
COC(=O)c1nn(-c2ccccc2)c(Cl)c1/C=N/OCc1ccc(C)cc1	29	10*	-38	-2	-15	33
Cc1ccc(Cn2ccc(NC(=O)c3noc4c3CCCCC4)n2)cc1	62*	2	1	-14	6	.
CCCCC1(CO)C(=O)N(c2ccccc2)N(c2ccccc2)C1=O	.	.	.	.	-9	.
Clc1ccc(Oc2nc(N3CCOCC3)nc(N3CCOCC3)n2)cc1	34*	1	-30	-11	20	.
NC(=S)N/N=C/c1coc2c(ccc3ccccc32)c1=O	22	1	-29	12	-45	.
O=C(CN1C(=O)CCC1=O)c1ccc(-c2ccccc2)cc1	33*	1	-31	-4	4	.
COc1cccc(Cl)c1NC(=O)N1CCc2c([nH]c3ccccc23)C1C(F)(F)F (stereo not drawn)	.	.	.	.	-9	.
O=C(Nc1ccc(S(=O)(=O)Nc2ncccn2)cc1)c1cnc(Cl)c(Cl)c1	.	11*	.	.	-6	.
O=C(/C=C/c1ccc(O)c(O)c1)c1ccc(S(=O)(=O)N2CCCCCC2)cc1	6	9.4*	-32	1	2	7
Cc1ccc(S(=O)(=O)c2ccc(C)cc2)cc1	26	2	-17	58*	3	19
COc1cc(N/C(N)=N/c2nc(C)cc(C)n2)c(OC)cc1Cl	.	1	.	.	-5	.
CCCn1nnc(NC(=O)c2cc(Br)ccc2OC)n1	4	-2	-12	-16	-22	84*
CCOC(=O)c1ccc(-n2c(N)c(C(=O)NCc3ccco3)sc2=S)cc1	51*	6	10	-33	4	-73
CCC(=O)c1ccc(N2CCN(C(=O)c3ccc(F)cc3)CC2)c(F)c1	.	2	.	.	-4	11
CN1CCC(N(C)CC(=O)Nc2cccc(Oc3ccccc3)c2)CC1	4	2	7	-6	-11	.
O=C1c2ccsc2SCCN1Cc1c(Cl)cccc1Cl	13	1	-1	14	-14	-107
Cc1ccc(-c2ccc(/C=N/c3ncn[nH]3)o2)cc1Cl	4	0	-51	-15	13	-16
Cc1cc(C)nc(Nc2n[nH]c(-c3ccc(N)cc3)n2)n1	26*	0	-49	-13	-21	.
CCOC(=O)/C(=C/c1ccco1)NC(=O)c1ccc(Br)o1	.	-1	.	.	3	.
O=C(CSc1nc2ccccc2c(=O)[nH]1)N1CCN(S(=O)(=O)c2ccccc2)CC1	8	2	-32	-23	-11	2
Cc1ccc(C)c(Cc2c(C)nc3c(C(=O)N4CCOCC4)cnn3c2C)c1	40*	1	-18	-18	1	.
COc1ccc(/C=C/c2cc(=O)c3cc(Cl)ccc3o2)cc1	17	10*	-43	0	-1	-15
SMILES	Measles CPE	RAM network inh	BB579 growth dn	Yeast lifespan up	Mdm2 ligase inh	INS promoter inh
CCSc1nc2c(cnn2-c2ccccc2)c(=O)n1N	.	.	.	.	-24	.
CCOP(=O)(C1=C(O)C(=O)C(C(C)(C)C)=CC1=O)c1ccccc1 (stereo not drawn)	.	0	.	.	-4	67*
COC(=O)c1ccc(OC(C)C(=O)c2ccc(C)cc2)cc1 (stereo not drawn)	26	1	-22	4	26	-20
Clc1ccc(CNC2CCCC2)c(Cl)c1	8	0	-23	-14	-13	-20
COc1ccc(CNC(=O)c2c(O)c3cccc4c3n(c2=O)CCC4)cc1	4	3	-3	34*	6	31
COc1cc(/C=C/C(=O)OCC(=O)NC2CC2)cc(S(=O)(=O)N2CCc3ccccc32)c1OC	.	0	.	.	-10	5
COc1cccc(-c2nn(C)c3sc(C(=O)NCc4ccc5c(c4)OCO5)cc23)c1	8	4	-22	-5	-22	.
CSc1nc2ccc(S(=O)(=O)N(C)C)cc2s1	33	1	-18	6	6	-3
Cc1ccc(CNC(=O)N[C@@H](Cc2ccccc2)C(=O)O)cc1	9	1	-71	4	-5	-7
COC(=O)c1cccc(S(=O)(=O)N(Cc2ccco2)Cc2cc3cc(OC)c(OC)cc3[nH]c2=O)c1	9	8.9*	-31	-4	-7	-13
Cc1nn(CC(=O)Nc2nnc(CC(=O)N3CCCC3)s2)c(=O)c2ccccc12	.	.	.	.	.	31
COC(=O)c1ccc(C)c(NS(=O)(=O)c2ccc(C)c([N+](=O)[O-])c2)c1	14	0	-43	-2	-3	-62
COc1ccc(C2/C=C\CN(Cc3ccc(N(C)C)cc3)CC(=O)N2Cc2ccc(F)cc2)cc1 (stereo not drawn)	.	.	.	.	10	.
O=C(O)C(=O)/C(=C\c1cccc2ccccc12)c1ccc2ccccc2n1	4	2	-46	30*	9	10
O=C(C1=C[C@@H](c2ccc(Br)cc2)C[C@@H](OCc2ccc(CO)cc2)O1)N1CCOCC1	.	9.2*	.	.	.	.
NC(=NCCc1c[nH]c2ccccc12)NC(=O)c1ccc(F)cc1	.	.	.	.	-19	.
Cc1nn2c3ccccc3nc2c2ccccc12	14	1	79*	-12	-5	62
O=C(CCc1nc2ccccc2s1)N1CCN(c2ccccc2)CC1	.	0	.	.	-26	17
COc1ccccc1NC(=O)c1ccc(NC(=O)CSc2ncn[nH]2)cc1	23	0	-56	0	11	43
O=C(N/N=C/C1CC2C=CC1C2)c1ccccc1O (stereo not drawn)	.	.	.	.	-7	.
NC(=O)NC(=O)COC(=O)CCSc1ccccc1	.	2	.	.	1	18
O=C(Nc1nc(-c2ccccn2)cs1)c1ncc(Cl)c(Cl)c1Cl	37	2	59*	-20	-18	34
CCOC(=O)c1c(NC(=O)C2CCCO2)sc2c1CCC2 (stereo not drawn)	16	1	-50	-18	2	14
CS(=O)(=O)N1CCN(c2ccccc2NC(=O)c2ccco2)CC1	8	1	-38	-10	-31	29
O=C(N=Nc1ccc(NOC(=O)c2ccccc2Br)cc1)c1ccccc1O	.	11*	.	.	-44	.
CC(C)NS(=O)(=O)c1ccc(CCC(=O)Nc2cc(Cl)ccc2Oc2ccccc2)cc1	7	8.8*	-10	-8	-2	10
Cc1cc(C)n(-c2ccc(C(=O)OCC(=O)NC(c3ccccc3)c3ccccc3)cc2)n1	51*	6	-51	5	-4	23
